Bioassay records deposited in PubChem BioAssay by several laboratories.
PTPN22 act = increases human PTPN22 phosphatase activity; Q9Y2R2; recombinant LYP, DiFMUP fluorescence; 0 = plate median, 100 = signal doubled; activation, % at 2 µM; 96,000 compounds, 0.11% hits; AID 697;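 active = activation at 2 µM above a set limit, the mean plus 5 SD, cut at about 37% in these data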
HIV Rev-RRE inh = HIV Rev-RRE protein-RNA interaction inhibition; Rev peptide-RRE RNA binding, FRET; inhibition, % at 8 µM; 97,000 compounds, 0.79% hits;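 active = inhibition above the screen-wide mean plus 3 SD, cut at about 35% in these data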
Target sequence (P05866 whole entry, looked up): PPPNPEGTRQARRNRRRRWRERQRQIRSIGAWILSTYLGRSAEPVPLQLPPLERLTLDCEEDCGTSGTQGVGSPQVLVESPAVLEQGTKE
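Test system – labelled RRE RNA duplex and labelled Rev peptide · Reagent – labelled Rev peptide · Doses – one concentration, 8 µM nominal · Incubation – 5 + 15 min at 25 °C · Signal – FRET fluorescence readout · Read-out basis – % inhibition of FRET ratio versus controls · Control set – DMSO wells as 0% and neomycin B wells as 100% inhibition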
PLK1 kinase inh = blocks human PLK1 kinase activity; inhibition, % at 10 µM; P53350; AID 619; recombinant PLK1 kinase, TR-FRET peptide phosphorylation; 97,000 compounds, 0.53% hits;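 active = inhibition of 50% or more in the single-concentration screen; inactive = inhibition below 50%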
EphB4 antag = antagonists of human EphB4-ephrin-B2 interaction; EphB4 LBD / TNYL-RAW-Alexa532 peptide, fluorescence polarization; inhibition, % at 7 µM; 97,000 compounds, 0.15% hits; P54760; AID 720;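 active = inhibition above the screen-wide mean inhibition plus 3 SD, cut at about 15% in these data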
LYP inh 2 = blocks human PTPN22 phosphatase activity; inhibition, % at 2 µM; Q9Y2R2; recombinant LYP catalytic domain, DiFMUP fluorescence; 96,000 compounds, 0.21% hits;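 active = inhibition at 2 µM at or above a set limit, the screen mean plus 3 SD, cut at about 24% in these data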
Plk1 PBD FP = Plk1 (human) PBD binding inhibition; P53350; Plk1 PBD phosphopeptide binding, fluorescence polarization; inhibition, %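 (tested at about 20 µM)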; 97,000 compounds, 0.13% hits; AID 693; in the data active = inhibition above about 34%, passing the limit was not always enough
PLK1 inh conf = confirmation of human PLK1 kinase inhibitors; shares compounds with PLK1 kinase inh; AID 744; inhibition, % at 10 µM; 210 compounds, 20% hits; recombinant PLK1 kinase, TR-FRET peptide phosphorylation;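 active = inhibition at or above 50% in each of two repeat confirmation tests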
Plk1 interf = Plk1 assay compound interference counter-screen hit; shares compounds with PLK1 kinase inh; Plk1 TR-FRET assay interference, compound added post-reaction; inhibition (interference), % at 10 µM; 210 tested, under 10 active;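 active = both duplicate runs show 50% or greater inhibition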
Hits are given with their value; i = inactive; nt = not tested or not shown; [ ] = another dose, or the depositor's remark. This is a sample that favours compounds with a hit; in the whole collection about 1.8% have one here.

SMILES	PTPN22 act	HIV Rev-RRE inh	PLK1 kinase inh	EphB4 antag	LYP inh 2	Plk1 PBD FP	others
CCCCCc1ccc(CC(=O)Nn2c(C)nc3ccccc3c2=O)cc1	i	i	i	i	i	i
CC(=Nc1ccc(C)c(C)c1)C1=C(O)CSC1=O	i	i	i	i	i	i
CCOC(=O)N1CCN(c2c(N3CCc4ccccc43)c(=O)c2=O)CC1	nt	i	77	i	nt	i	PLK1 inh conf=i;Plk1 interf=i
N#C/C(=N\Nc1c(Cl)cccc1Cl)C(=O)NN	i	i	79	i	i	i	PLK1 inh conf=77;Plk1 interf=i
COc1ccccc1NC(=O)N1CCN(c2ccccn2)CC1	nt	i	62	i	nt	i
Cc1ccc2c(c1)c(C)c(C)n2CC(O)CN1CCCCC1C (stereo not drawn)	nt	i	70	i	nt	i	PLK1 inh conf=i;Plk1 interf=i
CCOc1ccc(C2C(C(=O)C3CC3)N3C=C(C#N)C=CC3C2(C#N)C#N)cc1 (stereo not drawn)	i	48	i	i	i	i
CCOc1ccc(C(=O)C2CCN(C(=O)c3ccccc3C(=O)O)CC2)cc1	i	i	i	i	i	i
COc1ccc(N2CCN(c3nc(=S)n(-c4ccccc4)c(C)c3C(C)=O)CC2)cc1	i	40	i	i	i	i
Cc1[nH]nc2c1C1(CCN(Cc3ccccc3)CC1)C(C#N)=C(N)O2	i	i	72	i	i	i	PLK1 inh conf=70;Plk1 interf=i
CN(CC(=O)N1CCN(c2ccccn2)CC1)S(=O)(=O)c1ccccc1	i	i	i	i	i	i
CCOc1ccc(C2=Nn3c(nnc3-c3ccc(OC)cc3)SC2)cc1	i	i	i	i	i	i
Cc1ccc(NC(=O)NNC(=O)Cn2nc(-c3ccccc3)c(-c3ccccc3)c(C#N)c2=O)cc1	i	i	i	i	i	i
N#CC1=C(N)Oc2n[nH]c(-c3cccs3)c2C1c1ccsc1 (stereo not drawn)	i	i	i	i	i	i
COc1ccc(F)cc1S(=O)(=O)Nc1ccc(C)cc1	i	i	i	i	i	i
COc1ccc(-c2nc(CS(=O)CC(=O)NCc3ccc4c(c3)OCO4)c(C)o2)cc1 (stereo not drawn)	i	i	i	i	i	i
c1ccc2[nH]c(CN3CCOCC3)nc2c1	i	i	i	i	i	i
N#CC(c1ccccc1)(c1ncc(C(F)(F)F)cc1Cl)N1CCOCC1 (stereo not drawn)	i	i	i	i	i	i
O=C(N/N=C/c1cccc(Cl)c1Cl)Nc1ccccc1	i	i	i	i	i	i
COc1ccc(CN2CC(C(=O)NCc3cccc(OC)c3)CC2=O)cc1 (stereo not drawn)	i	i	i	i	i	i
CCOC(=O)N1CCN(C(=O)CS(=O)Cc2nc(-c3cccc(C)c3)oc2C)CC1 (stereo not drawn)	nt	i	75	i	nt	i	PLK1 inh conf=i;Plk1 interf=i
O=c1c2nnn(Cc3ccccc3)c2ncn1-c1ccccc1	i	i	i	i	i	i
CCOC(=O)C1CCN(C(=O)CN(c2ccc(OC)cc2)S(=O)(=O)c2c(C)nn(C)c2C)CC1	nt	i	73	i	nt	i	PLK1 inh conf=i;Plk1 interf=i
O=C(NCCCN1CCN(c2cccc(Cl)c2)CC1)c1nc(-c2ccncc2)no1	i	i	i	i	i	i
CCn1nc(-c2ccccc2)c2nc3ccccc3nc21	i	90[fluorescence artefact?]	i	i	i	i
SMILES	PTPN22 act	HIV Rev-RRE inh	PLK1 kinase inh	EphB4 antag	LYP inh 2	Plk1 PBD FP	others
CCOC(=O)c1sc(N)c(C#N)c1COC(=O)CNC(=O)c1ccccc1	i	51	i	i	i	i
COc1cccc(-c2nc(CS(=O)CC(=O)NCc3ccc4c(c3)OCO4)c(C)o2)c1 (stereo not drawn)	nt	i	75	i	nt	i	PLK1 inh conf=i;Plk1 interf=i
Cc1ccc(-c2ccc(C(=O)O)[nH]2)cc1	i	i	i	16	i	i
COc1ccccc1Nc1nc(N)nc(CN2CCOCC2)n1	nt	i	72	i	nt	i	PLK1 inh conf=i;Plk1 interf=i
CC1(C)Cc2c(sc3c2C2=NCCN2C=N3)CO1	i	i	57	i	i	i
CCOCCCn1c(=N)c(C(=O)Nc2cc(C)on2)cc2c(=O)n3ccccc3nc21	i	i	i	i	i	i
Cc1cc(C(=O)N/N=C/c2cccc(Cl)c2Cl)no1	i	i	88	i	i	i	PLK1 inh conf=i;Plk1 interf=i
COCCN1C(=O)c2oc3cc(C)c(C)cc3c(=O)c2C1c1ccc(O)cc1 (stereo not drawn)	i	i	i	i	i	i
COc1ccc(-n2nnnc2SCC(=O)c2ccc(O)c(O)c2)cc1	i	i	i	i	35	i
COCCNC(=O)c1cn(C)c2ccc(S(=O)(=O)N(C)C3CCCCC3)cc2c1=O	nt	i	62	i	nt	i
Cc1nc(-c2cccnc2)sc1C(N)=O	i	i	76	i	i	i	PLK1 inh conf=i;Plk1 interf=i
CCC(C)NC(=O)c1ccccc1NC(=O)CN(c1ccc(OC)cc1)S(C)(=O)=O (stereo not drawn)	i	i	i	i	i	i
CC(=O)Nc1ccc(NS(=O)(=O)c2cn(C)c(=O)n(C)c2=O)cc1	i	i	i	i	i	i
CCOc1ccc(Cl)cc1S(=O)(=O)n1nnc2ccccc21	i	i	i	i	i	i
CCOc1ccc(OCC)c(-c2c(=O)n(OCc3ccccc3Br)c3ccccc3[n+]2[O-])c1	i	i	i	i	i	i
c1ccc(Oc2cc(-c3ccccc3)ncn2)cc1	i	i	i	i	i	i
O=C1OC(C(=O)O)Cc2ccccc21 (stereo not drawn)	i	i	i	i	i	i
CCN1C(=O)/C(=C/N2CCc3ccccc32)SC1=S	i	i	i	i	i	i
Cc1nc2ccc(NC(=O)c3cccs3)cc2c(=O)n1Cc1ccc(Cl)cc1	i	i	123	i	i	i	PLK1 inh conf=i;Plk1 interf=i
Cc1cc(=O)n(CCO)c(O)c1C#N	i	i	i	i	i	i
O=C(O)CCc1ccc(-c2cccs2)n1-c1ccc(C(=O)O)cc1	nt	i	96	i	nt	i	PLK1 inh conf=i;Plk1 interf=i
CCCc1cc(C(N)=O)c(NC(=O)c2ccco2)s1	i	i	127	i	i	i	PLK1 inh conf=i;Plk1 interf=i
COCCNC(=O)CS(=O)Cc1nc(-c2ccc(OC)cc2)oc1C (stereo not drawn)	nt	i	71	i	nt	i	PLK1 inh conf=i;Plk1 interf=i
CCOC(=O)c1ccc(NC(=S)NCCCN2CCCCC2)cc1	i	i	113	i	i	i	PLK1 inh conf=i;Plk1 interf=i
CCCOc1ccc(N)cc1N	i	101[fluorescence artefact?]	i	i	i	i
SMILES	PTPN22 act	HIV Rev-RRE inh	PLK1 kinase inh	EphB4 antag	LYP inh 2	Plk1 PBD FP	others
O=C(NCc1ccc2c(c1)OCO2)Oc1ccccc1	nt	i	83	i	nt	i	PLK1 inh conf=i;Plk1 interf=i
CCC1CCCCN1C(=O)CSc1nnc(CNC(=O)COc2ccc(Cl)cc2)o1 (stereo not drawn)	i	i	i	i	i	i
C#CC[N+](C)(C)C(C#Cc1ccccc1)CC=C (stereo not drawn)	i	i	i	i	i	i
Cc1c(C(=O)O)nn(-c2ccccc2)c(=O)c1C#N	nt	i	63	i	nt	i
COc1cc(C)c(CNc2ccc(OC)c(OC)c2)cc1C	i	40	i	i	i	i
CN1CCN(CCCNC(=O)c2cn(C)c3ccc(S(=O)(=O)N(C)C)cc3c2=O)CC1	i	i	i	i	i	i
O=C(O)c1ccc(CSc2n[nH]c(-c3ccco3)n2)cc1	i	i	i	15	i	i
